Assay results as given in the EternaBench riboswitch data.

Test system: MS2 coat protein
Assay: apparent Kd, MS2 coat protein; higher = weaker binding; RNA-MaP array; FMN 200 µM where present
Outline: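 Stalled E. coli RNA polymerase transcribed the designs on Illumina sequencing-chip clusters. SNAP-549-labelled MS2 coat protein was titrated from 0.7 or 1.5 nM, doubling to 3 µM, without and then with constant ligand, in 100 mM Tris-HCl pH 7.5, 80 mM KCl, 4 mM MgCl2, BSA, DTT, yeast tRNA and Tween-20. Per-cluster binding curves were fitted to green signal normalised to red-channel RNA signal and control-cluster median Fmax. The apparent Kd is the median of the filtered fits.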

[1] = designed as: OFF switch for flavin mononucleotide, no ligand
[2] = ligand present: flavin mononucleotide, designed as: OFF switch for flavin mononucleotide
[3] = designed as: ON switch for flavin mononucleotide, no ligand
[4] = ligand present: flavin mononucleotide, designed as: ON switch for flavin mononucleotide

| Sequence | apparent Kd [1] [nM] | apparent Kd [2] [nM] | apparent Kd [3] [nM] | apparent Kd [4] [nM] |
| --- | --- | --- | --- | --- |
| AAUAACAGAGGAUAUACUAUUUUAUGUGUUUGUUAUUUUGAACAUGAGGAUCACCCAUGUAGAAGGCUGAAUAA | 25 | 27.2 | – | – |
| UGAAUGUGAGGAUAUGGUGAGUAGUGCCUAAGCGCUGCUCACCAGAAGGCACAUGAGGAUCACCCAUGUACUUG | 61.7 | 192 | – | – |
| CAAGUGCCGGAAGGAUAUCAGCGAUGUCACGCUUGAGAAGGUCUGUGCACAUGAGGAUCACCCAUGUCCGCCAGACUCCUUAAC | 9.98 | 8.49 | – | – |
| UUGGACGUCGUAGGAUAUGUAGGAUAUUCCUACAUGAGGAUCACCCAUGUUGACAUGGAAGAAGGACAGAAGGACGAGGUCCAU | – | – | 241 | 4.93 |
| UUUAUUUCGGCAGGAUAUACAUGUAUAUAUAUUUCUUUAUAUCUUAUUACAUGAGGAUCACCCAUGUAGAAGGGCCUUCUUAUC | 47.7 | 46 | – | – |
| AGCAUCUGAGGAUAUACUGGGUAUGGAAGGCGAAGGGCCAGACAUGAGGAUCACCCAUGUAGAAGGCAGUUUGC | 79.3 | 32.9 | – | – |
| ACAUGAUAUGUAGGAUAUCACAACAUGAGUUUUAAUAUUGUUAUUUAGGAUUGAGAAGGACAUUUACAUGAGGAUCACCCAUGU | 17.5 | 14.6 | – | – |
| GCAUUUGAAGGAUAUGUCUUCGGAAACAUGAGGAUCACCCAUGUAAUACUCAUAUCACGGACAGAAGGUCAGGGUC | 35.1 | 40.9 | – | – |
| CAGUACAUGUUAGGAUAUGAUUCGGUACAGCGAUCAGAAGGAACAUGAGGAUCACCCAUGUGACCCACGAUUUGCAAACUAAGA | 8.43 | 17.8 | – | – |
| GUCAGCUCGUGAGGAUAUACAUGUGCUGGAGACAGCACUAUUAUGUUCACAUGAGGAUCACCCAUGUAGAAGGCACGAGCUGAU | 16.8 | 20.9 | – | – |
| GGACGUCACAUCUACAUGAGGAUCACCCAUGUCUCUUGAUAUGAGGAUAUGUAUACGAAUCGUAUACAGAAGGCAUGGACGUCC | – | – | 26.9 | 28.8 |
| GUCAGCUCGUGAGGAUAUACAACACUGCUUAGGCAGUGUAUUAAGAUCACAUGAGGAUCACCCAUGUAGAAGGCACGAGCUGAU | 13.6 | 222 | – | – |
| GCAGGAUAAGUGAGGAUAUACCUCUGGAUACAGAGGUAGAAGGUACAUGAGGAUCACCCAUGUCUAUAACCUGC | 14.6 | 16.1 | – | – |
| UCCUUGUCCUGAGGAUAUCCGCGGUUCCCAAAAGGAGAAGGCAGGACAUGAGGAUCACCCAUGUACCCAGAAAACGUGCAGAGC | 9.39 | 33.8 | – | – |
| GCCUUACUGGUCAGGAUAUACAUUUGUUACUCUUUGUAGAAGGGACAUGAGGAUCACCCAUGUACAUUACAUUC | 20.8 | 27.2 | – | – |
| CACGGCGCAUGAGGAUAUCAGGGCGACCUUUCGACAUGAGGAUCACCCAUGUAAUCUACUCGGCGUGAGAAGGCAUGACAGCCA | – | – | 286 | 136 |
| AAAUACGGUCAAGGAUAUGUAUAAAAGAUAAGAAAACAUGAGGAUCACCCAUGUAUAUGGUGGGAACAGAAGGUGAAUAAGUAA | 182 | 142 | – | – |
| UUUAUUUUGCAAGGAUAUGUUUAAUUUUAGUUUCCUUAUACAUGAGGAUCACCCAUGUUAUACUUACAGAAGGUGCAUAAUUUU | 81.6 | 59 | – | – |
| CAUAACUUUUCUCAUGUAAACAUGAGGAUCACCCAUGUAAUGAGAAGGAGGAGGCAGAGAGAAUCCUAGGAUAUCAGAAUUGUU | 6.77 | 6.43 | – | – |
| CUUAUGUGAGGAUAUCAGUAGUAAAAAAAUAAAAUUACUACUGAGAAGGCACAUGAGGAUCACCCAUGUUCCUC | 115 | 429 | – | – |
| GUGUACAGAGGAUAUACUCGAAUCUAGCGAAGCUAGGUUUGACAUGAGGAUCACCCAUGUAGAAGGCUGUACAC | 14.6 | 18.9 | – | – |

| Sequence | apparent Kd [1] [nM] | apparent Kd [2] [nM] | apparent Kd [3] [nM] | apparent Kd [4] [nM] |
| --- | --- | --- | --- | --- |
| UAUAUAUAGUAAGGAUAUGUAUUUAUAUUAUAAACAGAAGGUACUGACAUGAGGAUCACCCAUGUUUUAGUGUGGGCAUGUAGA | 77.9 | 114 | – | – |
| CGCUGUCACGCAGGAUAUGCAUUGGAUUACAAUGCAGAAGGGCGAUCACAUGAGGAUCACCCAUGUGUAGACAGUGAAGAAGAG | – | – | 728 | 47.1 |
| GCAAAGCCUGACAUGAGGAUCACCCAUGUUAGAUUGUUAUGUCAGGAUAUUGUCUAGAAACUAGACAAGAAGGGAUGCUUUGCC | – | – | 734 | 51.3 |
| GGUGCCAUGUAGAAGGCAGAUCUGAUUCAGAUCUGAGGAUAUACAUGAGGAUCACCCAUGUAAAGGCACCGCACGAGAGUGCAA | 6.51 | 8.81 | – | – |
| UGCAGCGUGCACAUGAGGAUCACCCAUGUGCCAGUGGACGCACAGGAUAUGCAAUCGUACGGCUAGCAGAAGGGUGGGUCUCAC | – | – | 7.37 | 7 |
| UUUUUAAAUAUAGGAUAUGGAAACAUGAGGAUCACCCAUGUAUGAUAAGAUAAAUUAUGAUAUAGCCAGAAGGAUAUUAUUUUU | – | – | 32.1 | 29.7 |
| GUUAUUAACAAGAAGGCAUACAUGAGGAUCACCCAUGUUCUACAUGGAUAAUGAGGAUAUUGCUAAUACAUGAGGAUCACCCAU | 48.8 | 53.8 | – | – |
| CCCGCGAUGUCAGGAUAUAGUCGGAGGUGCAGACUAGAAGGGACAUGAGGAUCACCCAUGUGCGUAAACAUUUGAAACCCAGGU | 16.5 | 33.1 | – | – |
| AGAAAACAGGAGAAGGGCCCACGUGAACCUCCAUAUCUGCGAAACAUGAGGAUCACCCAUGUGAGGCAGGAUAUCCAAUUACUU | 9.32 | 38.7 | – | – |
| UUAUGUUUUGUAGGAUAUCAUUAGAUUUGUAAUUUAAUUGUAAUUUAGAUAUGAGAAGGACAUUUACAUGAGGAUCACCCAUGU | 16.1 | 11.5 | – | – |
| UUAGGAUCAGGAUAUGAUGUUUUAAACAUGAGGAUCACCCAUGUAGAUCCUGAUUCAACAUCAGAAGGGAUAAUUU | – | 21.5 | – | – |
| UAGAAACAUGAGGAUCACCCAUGUGGGUUAAACACAGGAUAUCACGCCAAAAGAAAAGCGUGAGAAGGGUGACCGA | – | – | 86.4 | 717 |
| GUCGUGUGAGGAUAUGAUUAUUAGGCGGGAUUGCGACUGCUUCAGAAGGCACAUGAGGAUCACCCAUGUAUGAA | 11.4 | 39 | – | – |
| UAUAUAUAGUAAGGAUAUGUAUUUAUUUCAUAAACAGAAGGUACUGACAUGAGGAUCACCCAUGUUUUAGUGUGGGCAUGUAGA | 81.8 | 121 | – | – |
| AAUUUAAUACAUGAGGAUCACCCAUGUAAUACUAGUAAGAUCUAGGAUAUCAGCUCGAUUAGAGCUGAGAAGGAGAUCACAUGU | – | – | 92.9 | 27.9 |
| GCAGCUUAUGCAGGAUAUCAGCACGUGUAGUGCUGAGAAGGGCACAUGAGGAUCACCCAUGUGAUCAAUUAAUAUAAAUGCUGC | 12.8 | 48.5 | – | – |
| AGUUAAUAUCGAGGAUAUGUCUAGACACAUGAGGAUCACCCAUGUAUGUGUAUAGAAGGCGAUAUUAACAGCAUGUUACAUGCU | – | – | 42.9 | 16.4 |
| UAGAAAGAUUAAUAUGAUUACAUGAGGAUCACCCAUGUAUAUAAGGAUAUCGACGUCAAUGACGUCGAGAAGGUAUAUACAUAA | 66.3 | 198 | – | – |
| CGCAUGCGUAGUAUUAGUUGCUGACAGGAUAUGACAUGAGGAUCACCCAUGUUUAUUAAGAAGAUUCAGAAGGGUCACGUUGCG | 6.87 | 5.8 | – | – |
| UACUAUAAGGAGGAUAUCGUAUCGGAGACGAUACGAGAAGGCUUAACAUGAGGAUCACCCAUGUUCUUCAAUAU | 15.3 | 18.3 | – | – |
| CCUGUGUGAGGAUAUGGUGUUAAAAAAAAGGAAUAGCUCCUCCAGAAGGCACAUGAGGAUCACCCAUGUCGUGG | 23.4 | 57.1 | – | – |
